Tests used:
[1] = Stability study in mouse serum; format: in vitro ADME; settings: 37 °C; for % of 99mTc radioactivity associated with 99mTcO4−1: mouse serum, 18 h; for % intact when incubated in serum: 18 hrs
How it was run: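 Purified 99mTc-labeled test compound (116 μCi, 4.29 MBq) was added to mouse serum containing 0.04% sodium azide, buffered with sodium phosphate pH 7.2, and held at 37 °C. Timed aliquots went to size-exclusion HPLC (TSK G3000SWXL; 0.067 M sodium phosphate/0.10 M KCl, pH 6.8; 1.0 ml/min) with UV and online radioactivity detection. Intact, protein-bound and 99mTcO4− fractions were measured; N ≥ 3.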

[2] = tested on: receptor-positive M21 human melanoma xenografts; experiment: Biodistribution study in nude mice bearing M21 xenografts; format: in vivo; settings: for tumor uptake with co-injection of antagonist: co-injection of 200 μg unlabeled IA; for tumor uptake: 1 h after i.v. injection; for excretion route: inferred from whole-body retention
How it was run: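 Athymic nude mice carried s.c. right-flank xenografts from 3 × 10^6 M21 cells (grown in RPMI 1640, 10% FBS, 1% penicillin-streptomycin, 5% CO2). At about 200 mm3 tumor size, mice received i.v. 99mTc-labeled test compound (6.25 μCi, 0.231 MBq/6 pmol in PBS with 1% BSA). They were euthanized at set times for tissue %ID/g and tumor-to-organ ratios; n=4~15 per time point.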

Stability in PBS = format: physicochemical; settings: 18-h period of incubation
human integrin αvβ3 = human integrin αvβ3 (Homo sapiens, UniProt P05106+P06756); experiment: Receptor-binding assay; settings: 0.8 μM αvβ3, 37 °C, 3 hrs, n = 4
How it was run: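 Purified 99mTc-labeled test compound (1.1×10^6 cpm, <2.5 pmol) was incubated with 2.6 to 51.2 pmol human integrin αvβ3 in PBS pH 7.2 at 37 °C for 3 hrs. Non-specific binding was taken with a 250-fold molar excess of unlabeled antagonist. Bound (7 min) and free (15 min) label were separated by size-exclusion HPLC (TSK G3000SWXL).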

[3] = guanidino group of IAC; ref not given; cited from earlier work
αvβ3 = αvβ3 antagonist; not measured here, no ref given; cited from earlier work

Sequence of human integrin αvβ3 (P06756 31-889 limits assumed): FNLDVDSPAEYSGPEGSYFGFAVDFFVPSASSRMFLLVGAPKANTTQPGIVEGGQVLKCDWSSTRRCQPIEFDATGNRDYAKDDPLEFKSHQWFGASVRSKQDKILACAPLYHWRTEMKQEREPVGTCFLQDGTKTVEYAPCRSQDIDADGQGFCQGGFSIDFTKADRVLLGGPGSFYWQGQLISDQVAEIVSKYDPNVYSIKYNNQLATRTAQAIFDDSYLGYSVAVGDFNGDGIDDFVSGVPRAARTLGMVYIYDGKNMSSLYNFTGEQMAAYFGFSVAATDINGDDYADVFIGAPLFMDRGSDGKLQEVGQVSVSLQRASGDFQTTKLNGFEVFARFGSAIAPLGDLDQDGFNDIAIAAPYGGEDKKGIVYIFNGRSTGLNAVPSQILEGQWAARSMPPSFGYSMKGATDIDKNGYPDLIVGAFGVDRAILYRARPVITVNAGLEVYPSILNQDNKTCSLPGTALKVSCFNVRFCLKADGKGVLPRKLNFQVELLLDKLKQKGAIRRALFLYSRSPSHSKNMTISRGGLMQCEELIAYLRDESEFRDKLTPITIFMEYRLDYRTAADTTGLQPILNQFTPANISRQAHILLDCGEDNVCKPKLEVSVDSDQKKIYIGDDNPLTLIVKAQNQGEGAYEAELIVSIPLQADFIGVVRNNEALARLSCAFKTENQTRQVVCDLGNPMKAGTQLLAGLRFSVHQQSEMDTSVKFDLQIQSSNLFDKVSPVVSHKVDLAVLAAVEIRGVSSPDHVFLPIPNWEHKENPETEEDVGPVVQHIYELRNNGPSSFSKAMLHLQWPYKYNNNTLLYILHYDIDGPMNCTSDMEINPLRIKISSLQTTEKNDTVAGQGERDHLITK
Sequence of human integrin αvβ3 (P06756 891-1048 partner limits assumed): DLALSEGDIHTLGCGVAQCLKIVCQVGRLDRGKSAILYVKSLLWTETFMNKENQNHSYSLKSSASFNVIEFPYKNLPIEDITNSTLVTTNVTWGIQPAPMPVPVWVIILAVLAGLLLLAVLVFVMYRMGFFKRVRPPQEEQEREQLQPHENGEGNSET
Sequence of human integrin αvβ3 (P05106 27-788): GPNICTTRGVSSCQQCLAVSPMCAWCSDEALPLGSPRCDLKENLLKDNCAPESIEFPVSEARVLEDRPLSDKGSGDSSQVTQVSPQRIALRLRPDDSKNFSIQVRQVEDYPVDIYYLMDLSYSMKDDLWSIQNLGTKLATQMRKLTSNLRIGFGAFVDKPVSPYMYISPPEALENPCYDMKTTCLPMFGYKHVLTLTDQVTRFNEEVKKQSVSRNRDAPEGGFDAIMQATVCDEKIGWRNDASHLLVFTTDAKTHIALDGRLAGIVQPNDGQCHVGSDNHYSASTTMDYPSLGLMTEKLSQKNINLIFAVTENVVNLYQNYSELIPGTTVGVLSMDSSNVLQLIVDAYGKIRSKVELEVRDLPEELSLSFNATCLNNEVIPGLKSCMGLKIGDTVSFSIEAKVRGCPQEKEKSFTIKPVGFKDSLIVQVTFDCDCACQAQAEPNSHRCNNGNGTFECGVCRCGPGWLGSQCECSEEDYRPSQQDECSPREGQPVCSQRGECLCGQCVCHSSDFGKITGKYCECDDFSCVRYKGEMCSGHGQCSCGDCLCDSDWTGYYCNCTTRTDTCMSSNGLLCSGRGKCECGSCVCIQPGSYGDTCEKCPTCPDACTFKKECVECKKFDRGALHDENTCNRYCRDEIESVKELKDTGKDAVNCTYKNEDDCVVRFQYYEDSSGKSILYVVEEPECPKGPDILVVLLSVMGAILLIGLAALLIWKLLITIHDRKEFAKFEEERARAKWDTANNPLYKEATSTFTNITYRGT

^99mTc PDA (tricin)/HYNIC-IAC [P2]
% of 99mTc radioactivity associated with 99mTcO4−1 [1]: 9%
% intact when incubated in serum [1]: 77%
accumulation in liver and intestine compared with P1 ([2]; 4-h period): significantly higher accumulation
Tumor-to-organ ratio, Blood ([2]; 1 h): 1.83±0.16
Tumor-to-organ ratio, Bone ([2]; 1 h): 1.48±0.37
Tumor-to-organ ratio, Heart ([2]; 1 h): 2.64±0.36
Tumor-to-organ ratio, Intestine ([2]; 1 h): 0.15±0.01
Tumor-to-organ ratio, Kidney ([2]; 1 h): 0.62±0.05
Tumor-to-organ ratio, Liver ([2]; 1 h): 0.46±0.27
Tumor-to-organ ratio, Lung ([2]; 1 h): 0.83±0.22
Tumor-to-organ ratio, Muscle ([2]; 1 h): 3.85±1.64
Tumor-to-organ ratio, Spleen ([2]; 1 h): 1.09±0.15
Tumor-to-organ ratio, Stomach ([2]; 1 h): 0.40±0.12
whole-body retention ([2]; 1 h): 57.84 ± 5.15 % ID
tumor uptake with co-injection of antagonist ([2]; 1 h): 0.96 ± 0.30 % ID/g
tumor uptake [2]: 2.13±0.17 % ID/g
Tumor-to-organ ratio, Blood ([2]; 2 h): 2.58±0.25
Tumor-to-organ ratio, Bone ([2]; 2 h): 2.73±0.54
Tumor-to-organ ratio, Heart ([2]; 2 h): 3.85±0.57
Tumor-to-organ ratio, Intestine ([2]; 2 h): 0.11±0.02
Tumor-to-organ ratio, Kidney ([2]; 2 h): 0.81±0.07
Tumor-to-organ ratio, Liver ([2]; 2 h): 0.45±0.30
Tumor-to-organ ratio, Lung ([2]; 2 h): 1.34±0.51
Tumor-to-organ ratio, Muscle ([2]; 2 h): 5.75±1.56
Tumor-to-organ ratio, Spleen ([2]; 2 h): 1.95±0.27
Tumor-to-organ ratio, Stomach ([2]; 2 h): 0.29±0.09
Tumor-to-organ ratio, Blood ([2]; 4 h): 3.15±0.25
Tumor-to-organ ratio, Bone ([2]; 4 h): 3.76±1.36
Tumor-to-organ ratio, Heart ([2]; 4 h): 3.88±0.90
Tumor-to-organ ratio, Intestine ([2]; 4 h): 0.07±0.00
Tumor-to-organ ratio, Kidney ([2]; 4 h): 0.78±0.04
Tumor-to-organ ratio, Liver ([2]; 4 h): 0.40±0.17
Tumor-to-organ ratio, Lung ([2]; 4 h): 2.71±0.95
Tumor-to-organ ratio, Muscle ([2]; 4 h): 6.33±1.57
Tumor-to-organ ratio, Spleen ([2]; 4 h): 1.54±0.40
Tumor-to-organ ratio, Stomach ([2]; 4 h): 0.27±0.05
whole-body retention ([2]; 4 h): 54.04 ± 3.57 % ID
radioactivity at 1 h remained in the tumor at 4 h ([2]; 4 h relative to 1 h): 62%
excretion route [2]: excreted to a larger extent via the hepatobiliary system
stability in PBS (Stability in PBS): stable
receptor-bindability (% bound to αvβ3) (human integrin αvβ3): 51.05 ± 14.05%

^99mTc EDDA2/HYNIC-IAC [P1]
% of 99mTc radioactivity associated with 99mTcO4−1 [1]: 3%
% intact when incubated in serum [1]: 84%
tumor uptake value over time ([2]; 4-h period): remained relatively unchanged
Tumor-to-organ ratio, Blood ([2]; 0.3 h): 0.90±0.20
Tumor-to-organ ratio, Bone ([2]; 0.3 h): 1.29±0.23
Tumor-to-organ ratio, Heart ([2]; 0.3 h): 1.91±0.43
Tumor-to-organ ratio, Intestine ([2]; 0.3 h): 0.66±0.07
Tumor-to-organ ratio, Kidney ([2]; 0.3 h): 0.51±0.12
Tumor-to-organ ratio, Liver ([2]; 0.3 h): 0.72±0.12
Tumor-to-organ ratio, Lung ([2]; 0.3 h): 0.72±0.10
Tumor-to-organ ratio, Muscle ([2]; 0.3 h): 3.04±0.68
Tumor-to-organ ratio, Spleen ([2]; 0.3 h): 0.71±0.07
Tumor-to-organ ratio, Stomach ([2]; 0.3 h): 0.54±0.13
Tumor-to-organ ratio, Blood ([2]; 1 h): 1.38±0.48
Tumor-to-organ ratio, Bone ([2]; 1 h): 2.12±1.17
Tumor-to-organ ratio, Heart ([2]; 1 h): 2.48±0.75
Tumor-to-organ ratio, Intestine ([2]; 1 h): 0.60±0.19
Tumor-to-organ ratio, Kidney ([2]; 1 h): 0.75±0.28
Tumor-to-organ ratio, Liver ([2]; 1 h): 0.89±0.27
Tumor-to-organ ratio, Lung ([2]; 1 h): 1.19±0.43
Tumor-to-organ ratio, Muscle ([2]; 1 h): 6.11±1.80
Tumor-to-organ ratio, Spleen ([2]; 1 h): 1.36±0.38
Tumor-to-organ ratio, Stomach ([2]; 1 h): 0.40±0.20
whole-body retention ([2]; 1 h): 39.58 ± 2.91 % ID
effect of unlabeled IA co-injection on tumor uptake ([2]; 1 h, 0, 10 and 200 μg unlabeled IA): blocked by unlabeled IA in a concentration dependent manner
tumor uptake with co-injection of antagonist ([2]; 1 h): 0.68 ± 0.06 % ID/g
tumor uptake [2]: 3.17±0.52 % ID/g
Tumor-to-organ ratio, Blood ([2]; 2 h): 2.19±0.18
Tumor-to-organ ratio, Bone ([2]; 2 h): 2.46±0.19
Tumor-to-organ ratio, Heart ([2]; 2 h): 3.23±0.48
Tumor-to-organ ratio, Intestine ([2]; 2 h): 0.57±0.07
Tumor-to-organ ratio, Kidney ([2]; 2 h): 0.85±0.08
Tumor-to-organ ratio, Liver ([2]; 2 h): 1.02±0.12
Tumor-to-organ ratio, Lung ([2]; 2 h): 1.50±0.09
Tumor-to-organ ratio, Muscle ([2]; 2 h): 4.68±0.31
Tumor-to-organ ratio, Spleen ([2]; 2 h): 1.30±0.12
Tumor-to-organ ratio, Stomach ([2]; 2 h): 0.43±0.11
Tumor-to-organ ratio, Blood ([2]; 4 h): 17.11±5.18
Tumor-to-organ ratio, Bone ([2]; 4 h): 4.78±1.07
Tumor-to-organ ratio, Heart ([2]; 4 h): 7.62±1.99
Tumor-to-organ ratio, Intestine ([2]; 4 h): 0.46±0.15
Tumor-to-organ ratio, Kidney ([2]; 4 h): 1.22±0.32
Tumor-to-organ ratio, Liver ([2]; 4 h): 1.59±0.72
Tumor-to-organ ratio, Lung ([2]; 4 h): 2.47±0.49
Tumor-to-organ ratio, Muscle ([2]; 4 h): 7.84±1.78
Tumor-to-organ ratio, Spleen ([2]; 4 h): 2.83±0.81
Tumor-to-organ ratio, Stomach ([2]; 4 h): 1.53±0.80
whole-body retention ([2]; 4 h): 27.25 ± 3.67 % ID
excretion route [2]: excreted primarily via the renal system
stability in PBS (Stability in PBS): stable
receptor-bindability (% bound to αvβ3) (human integrin αvβ3): 78.02 ± 13.48%

CC(C)(CN)CNC(=O)NCCS(=O)(=O)N[C@@H](CNC(=O)c1ccc(OCCNC2=NCCCN2)cc1)C(=O)O.Cl [IAC, 4-[2-(3,4,5,6-tetrahydropyrimidin-2-ylamino)-ethyloxy]benzoyl-2-(S)-[N-(3-aminoneopenta-1-carbamyl)]-aminoethylsulfonylamino-β-alanine hydrochloride]
pKa [3]: ~ 12
IC50 (αvβ3): 2.94 nM

Reference: PMC2885802 (Current radiopharmaceuticals, 2010)
